Assay results from ChEMBL document CHEMBL5370602, “Structure-Based Design of a Lead Compound Derived from Natural Schweinfurthins with Antitumor Properties That Target Oxysterol-Binding Protein” (J Med Chem, 2023).
Activity calls are given as the source filed them. No cut-off for these calls is given here.

What was measured:
[1] = tested on: U-87 MG; experiment: Antiproliferative activity against human U-87 MG cells assessed as inhibition of cell proliferation incubated for 72 hrs by CellTiter-Glo luminescent assay; type: functional, cell-based, U-87MG ATCC
Procedure, shortened: (§1)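 A549 in RPMI 1640 and U-87MG in DMEM, each with 10% FCS and 1% glutamine, at 37 °C and 5% CO₂. Cells seeded at 3000/well, dosed the next day, treated 72 h. Viability read by CellTiter-Glo luminescence with DMSO-treated cells set to 100%. IC50 taken from survival curves over three independent experiments.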

[2] = tested on: A549; experiment: Antiproliferative activity against human A549 cells assessed as inhibition of cell proliferation incubated for 72 hrs by CellTiter-Glo luminescent assay; type: functional, cell-based; settings: A549, 72 h; procedure, shortened: as §1
[3] = molecular target: T1, Oxysterol-binding protein 1 (Homo sapiens, UniProt P22059); experiment: Inhibition of human C-terminal 6-His tagged OSBP ORD domain (401 to 807 residues) expressed in baculovirus-infected Sf9 cells assessed as reduction in DHE transfer from liposome (Le mimicking ER) to liposome (Lg mimicking golgi) with compound by FRET assay
T1 sequence (P22059 whole entry): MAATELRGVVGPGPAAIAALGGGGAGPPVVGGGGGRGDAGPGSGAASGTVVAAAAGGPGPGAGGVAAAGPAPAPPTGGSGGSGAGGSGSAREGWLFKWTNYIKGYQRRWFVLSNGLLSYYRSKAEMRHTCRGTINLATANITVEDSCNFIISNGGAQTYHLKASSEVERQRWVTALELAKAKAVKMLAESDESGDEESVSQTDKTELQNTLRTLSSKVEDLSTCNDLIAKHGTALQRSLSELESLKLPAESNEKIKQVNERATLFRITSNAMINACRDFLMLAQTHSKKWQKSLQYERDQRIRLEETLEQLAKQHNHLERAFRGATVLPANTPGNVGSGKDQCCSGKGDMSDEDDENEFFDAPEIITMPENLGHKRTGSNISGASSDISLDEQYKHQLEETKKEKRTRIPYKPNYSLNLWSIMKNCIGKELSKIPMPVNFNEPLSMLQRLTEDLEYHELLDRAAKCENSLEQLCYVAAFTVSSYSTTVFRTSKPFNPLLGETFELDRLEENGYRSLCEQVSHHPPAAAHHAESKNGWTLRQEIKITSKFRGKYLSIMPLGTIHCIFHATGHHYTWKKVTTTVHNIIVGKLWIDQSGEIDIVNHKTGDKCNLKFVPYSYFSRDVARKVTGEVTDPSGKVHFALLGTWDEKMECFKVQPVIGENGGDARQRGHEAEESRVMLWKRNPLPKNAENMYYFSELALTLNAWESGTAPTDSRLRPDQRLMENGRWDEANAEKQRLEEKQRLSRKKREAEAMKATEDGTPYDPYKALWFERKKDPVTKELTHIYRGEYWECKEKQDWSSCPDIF
Procedure, shortened: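 Purified human OSBP ORD (401-807, C-terminal 6×His) from baculovirus-infected Sf9 cells, used in a DHE sterol transfer fluorescence assay. Signal corrected for compound fluorescence. Kinetics fitted linearly or by ΔF = ΔFmax(1 − e^−kt) to give apparent k, which was plotted against compound concentration. Ki from a quadratic (tight binders) or hyperbolic equation, three independent experiments.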

[4] = Metabolic stability in mouse plasma assessed as compound remaining at 5 uM and measured after 120 mins by UPLC-MS/MS analysis; type: ADME, cell-free; settings: read-out: Stability
Procedure, shortened: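 Male mouse plasma at 37 °C with compound added from a 5 µM solution […]. Sampled at 0, 15, 30, 45, 60 and 120 min, quenched with acetonitrile and read by LC-MS/MS (MRM) in duplicate. Procaine positive control. Remaining % and t1/2 derived from MRM area relative to t = 0.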

[5] = Metabolic stability in mouse liver microsomes assessed as compound remaining at 2.5 uM and measured after 45 mins in presence of NADPH by LC-MS/MS analysis; type: ADME, Microsome; settings: read-out: Stability
[6] = Metabolic stability in mouse liver microsomes assessed as intrinsic clearance at 2.5 uM and measured upto 45 mins in presence of NADPH by LC-MS/MS analysis; type: ADME, Microsome; settings: read-out: CLH
[7] = Metabolic stability in mouse liver microsomes assessed as compound remaining at 2.5 uM and measured after 45 mins in absence of NADPH by LC-MS/MS analysis; type: ADME, Microsome; settings: read-out: Stability
[8] = Drug uptake in human hTERT-RPE1 cells assessed as drug co-localization with OSBP perinuclear region of cell incubated for 30 mins by immunofluorescence analysis; type: ADME, cell-based; settings: tert-rpe1, 0.5 h
Procedure, shortened: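 hTERT-RPE-1 cells incubated 30 min with compound, then fixed (4% paraformaldehyde, 0.1% glutaraldehyde, 10 min), quenched with 50 mM NH₄Cl and permeabilized in saponin 0.05%/BSA 0.2%. Immunolabeled for OSBP and TGN-46. Compound imaged directly by UV-adapted widefield fluorescence (excitation 330, emission 410 nm).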

[9] = molecular target: T2, Oxysterol-binding protein 1 (Homo sapiens) (UniProt P22059); experiment: Inhibition of human OSBP in human hTERT-RPE1 cells co-transfected with GFP-P4MSidM and TagBFP-betaGalT1 assessed as increase in PI4P at TGN by measuring GFP-P4M fluorescence and measured after 50 mins by immunofluorescence analysis; type: cell-based
T2 sequence (whole entry): T1 sequence (P22059 whole entry)
Procedure, shortened: (§2)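 hTERT-RPE-1 cells electroporated with GFP-P4M^SidM (PI4P probe) and TagBFP-βGalT1, plated 18-24 h. Timelapse confocal imaging at 37 °C after compound addition, with P4M-GFP intensity at the TGN tracked over time and compared before and 50 min after addition. Mean of 4 to 6 independent experiments ± SEM.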

[10] = molecular target: T2, Oxysterol-binding protein 1 (Homo sapiens); experiment: Inhibition of human OSBP in human hTERT-RPE1 cells co-transfected with GFP-P4MSidM and TagBFP-betaGalT1 assessed as half life for inhibition of PI4P transfer by OBSP by immunofluorescence analysis; type: cell-based; procedure, shortened: as §2
[11] = molecular target: T2, Oxysterol-binding protein 1 (Homo sapiens); experiment: Inhibition of human OSBP in human hTERT-RPE1 cells assessed as increase in OSBP recruitment at TGN and measured after 10 mins by confocal microscopy; type: cell-based
[12] = molecular target: T2, Oxysterol-binding protein 1 (Homo sapiens); experiment: Inhibition of human OSBP in human hTERT-RPE1 cells assessed as increase in OSBP recruitment at TGN and measured after 4 hrs by confocal microscopy; type: cell-based
[13] = molecular target: T3, mTORC1 (Homo sapiens) (UniProt P42345+Q8N122+Q9BVC4); experiment: Inhibition of mTORC1 signalling in human U-87 MG cells assessed as decrease in S6K phosphorylation at T389 residue at 0.05 to 1 uM incubated for 48 hrs by Western blot analysis; type: cell-based
Procedure, shortened: (§3)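 U-87 MG cells cultured two days, then exposed 48 h to increasing doses. Lysed in RIPA with protease inhibitors; 5 µg protein run on 4-20% SDS gels and transferred to PVDF. Probed for phospho/total AKT, S6, S6K, P62 and LC3, detected by ECL. Band intensities normalized to β-actin.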

[14] = molecular target: T3, mTORC1 (Homo sapiens); experiment: Inhibition of mTORC1 signalling in human U-87 MG cells assessed as decrease in S6 phosphorylation at S240/244 residue at 0.05 to 1 uM incubated for 48 hrs by Western blot analysis; type: cell-based; procedure, shortened: as §3
[15] = molecular target: mTORC2 (Homo sapiens) (UniProt P42345+Q6R327+Q9BVC4+Q9BPZ7); experiment: Inhibition of mTORC2 signalling in human U-87 MG cells assessed as decrease in AKT phosphorylation at S473 residue at 0.05 to 1 uM incubated for 48 hrs by Western blot analysis; type: cell-based; procedure, shortened: as §3
[16] = tested on: U-87 MG; experiment: Induction of autophagy in human U-87 MG cells assessed as decrease in LC3I expression at 0.05 to 1 uM incubated for 48 hrs by Western blot analysis; type: functional, cell-based; settings: U-87MG ATCC; procedure, shortened: as §3
[17] = tested on: U-87 MG; experiment: Induction of autophagy in human U-87 MG cells assessed as increase in LC3II expression at 0.05 to 1 uM incubated for 48 hrs by Western blot analysis; type: functional, cell-based; settings: U-87MG ATCC; procedure, shortened: as §3
[18] = tested on: U-87 MG; experiment: Induction of autophagy in human U-87 MG cells assessed as decrease in P62 expression at 0.05 to 1 uM incubated for 48 hrs by Western blot analysis; type: functional, cell-based; settings: U-87MG ATCC; procedure, shortened: as §3

SMILES	IC50 [1] [nM]	IC50 [2] [nM]	Ki [3] [nM]	further results
CC(C)=CCc1c(O)cc(/C=C/c2cc3c(c4c2C=CCO4)O[C@]2(C)CC[C@@H](O)C(C)(C)[C@H]2C3)cc1O	481	> 10000	37	
COc1cc(/C=C/c2cc(O)c(CC=C(C)C)c(O)c2)cc2c1O[C@@]1(C)[C@H](C2)C(C)(C)[C@H](O)C[C@@H]1O	510	1120	254	
CC(C)=CCc1c(O)cc(/C=C/c2cc(O)c3c(c2)C[C@@H]2C(C)(C)[C@H](O)[C@H](O)C[C@@]2(C)O3)cc1O [VEDELIANIN]	15	966	< 1	
COc1cc(/C=C/c2cc(O)c(CC=C(C)C)c(O)c2)cc2c1O[C@]1(C)C[C@@H](O)[C@@H](O)C(C)(C)[C@H]1C2 [SCHWEINFURTHIN E]	22	397	< 1	
COc1cc(/C=C/c2cc(O)c3c(c2)OC(C)(C)CC3)cc2c1O[C@]1(C)C[C@@H](O)[C@@H](OC=O)C(C)(C)[C@H]1C2	500	2150	829	
COc1cc(CCc2cc(O)c3c(c2)OC(C)(C)CC3)cc2c1O[C@]1(C)CC[C@@H](O)C(C)(C)[C@H]1C2	3850	> 10000	46	
C=CCc1c(/C=C/c2cc(O)c(CC=C(C)C)c(O)c2)cc2c(c1O)O[C@]1(C)CC[C@@H](O)C(C)(C)[C@H]1C2	457	2860	119	
COc1cc(/C=C/c2cc(O)c3c(c2)OC(C)(C)C(O)C3)cc2c1O[C@]1(C)C[C@@H](O)[C@@H](O)C(C)(C)[C@H]1C2 (some centres undefined) [SCHWEINFURTHIN H]	656	1790	401	
CC(C)=CCC/C(C)=C/Cc1cc(/C=C/c2cc(O)c(CC=C(C)C)c(O)c2)cc(O)c1O [MAPPAIN]	7000	> 10000	3000	
COc1cc(/C=C/c2cc(O)c(CC=C(C)C)c(O)c2)cc2c1O[C@]1(C)CC[C@@H](O)C(C)(C)[C@H]1C2 [SCHWEINFURTHIN F]	98	605	6	
COc1cc(/C=C/c2cc(O)c3c(c2)OC(C)(C)CC3)cc2c1O[C@]1(C)CC[C@@H](O)C(C)(C)[C@H]1C2	478	2530	64	
COc1cc(CCc2cc(O)c3c(c2)OC(C)(C)CC3)cc2c1O[C@]1(C)CC[C@@H](OC=O)C(C)(C)[C@H]1C2	1480	> 10000	3700	

Continued, in another order:

IC50 [1] [nM]	IC50 [2] [nM]	Ki [3] [nM]	SMILES	further results
336	1100	16	COc1cc(/C=C/c2cc(O)c3c(c2)OC(C)(C)CC3)cc2c1O[C@]1(C)C[C@@H](O)[C@@H](O)C(C)(C)[C@H]1C2	
67	3040	3220	CC1(C)CCc2c(O)cc(CCc3cc(O)c4c(c3)C[C@@H]3C(C)(C)[C@H](OC=O)CC[C@@]3(C)O4)cc2O1	
77	3910	< 1	CC1(C)CCc2c(O)cc(CCc3cc(O)c4c(c3)C[C@@H]3C(C)(C)[C@H](O)CC[C@@]3(C)O4)cc2O1	
420	5000	31	C=CCOc1cc(/C=C/c2cc(O)c(CC=C(C)C)c(O)c2)cc2c1O[C@]1(C)CC[C@@H](O)C(C)(C)[C@H]1C2	
380	2420	523	COc1cc(/C=C/c2cc(O)c3c(c2)OC(C)(C)CC3)cc2c1O[C@]1(C)CC[C@@H](OC=O)C(C)(C)[C@H]1C2	
9.4	647	< 1	CC1(C)CCc2c(O)cc(/C=C/c3cc(O)c4c(c3)C[C@@H]3C(C)(C)[C@H](O)CC[C@@]3(C)O4)cc2O1	remaining at 2 h, 5 µM [4]: 100%; remaining at 0.75 h, 2.5 µM [5]: 48.6%; microsomal CLint at 2.5 µM [6]: 32 µL/min/mg; remaining at 0.75 h, 2.5 µM [7]: 100%
286	3900	43	C#CCOc1cc(/C=C/c2cc(O)c(CC=C(C)C)c(O)c2)cc2c1O[C@]1(C)CC[C@@H](O)C(C)(C)[C@H]1C2	
8	359	< 1	CC(C)=CCc1c(O)cc(/C=C/c2cc(O)c3c(c2)C[C@@H]2C(C)(C)[C@H](O)CC[C@@]2(C)O3)cc1O [SCHWEINFURTHIN G]	Drug uptake [8]: Active; inhibition [9]: Active; T1/2 [10]: 10 min; inhibition [11]: Active; inhibition [12]: inactive; inhibition [13]: Dose-Dependent Effect; inhibition [14]: Dose-Dependent Effect; inhibition [15]: Dose-Dependent Effect; Activity [16]: Dose-Dependent Effect; Activity [17]: Dose-Dependent Effect; Activity [18]: Dose-Dependent Effect; remaining at 2 h, 5 µM [4]: 100%; remaining at 0.75 h, 2.5 µM [5]: 23%; microsomal CLint at 2.5 µM [6]: 90 µL/min/mg; remaining at 0.75 h, 2.5 µM [7]: 100%
